Measured values published in ChEMBL document CHEMBL1141098, “Molecular modeling of wild-type and D816V c-Kit inhibition based on ATP-competitive binding of ellipticine derivatives to tyrosine kinases” (J Med Chem, 2005).
pIC50: −log10 of the molar value.

Columns and labels:
[1] = molecular target: Mast/stem cell growth factor receptor Kit (Homo sapiens, UniProt P10721, D816V); assay: Inhibitory concentration against c-Kit D816V type expressed in recombinant baculovirus
Method in brief: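 Recombinant c-Kit D816V expressed in baculovirus-infected High Five cells (MOI 10, harvested 90 h), purified by ion exchange then Ni affinity chromatography. ELISA on poly-Glu/Tyr (1:4)-coated wells; 10 nM final enzyme in 10 mM MgCl2, 1 mM MnCl2, 1 mM vanadate, 20 mM HEPES pH 7.3, BSA; 15 min at 25 °C, EDTA stop. Anti-phosphotyrosine-HRP detection, OPD, absorbance 492 nm; IC50 from inhibition.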

[2] = molecular target: Mast/stem cell growth factor receptor Kit (Homo sapiens, UniProt P10721); assay: Inhibitory concentration against c-Kit wild type expressed in recombinant baculovirus
[3] = molecular target: Fibroblast growth factor receptor 3 (Homo sapiens, UniProt P22607); assay: Inhibitory activity against Fibroblast growth factor receptor 3
Method in brief: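 Commercially supplied FGFR3 enzyme. Value is the IC50 for inhibition of kinase activity.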

Chain of Mast/stem cell growth factor receptor Kit (Homo sapiens, UniProt P10721) (P10721 whole entry): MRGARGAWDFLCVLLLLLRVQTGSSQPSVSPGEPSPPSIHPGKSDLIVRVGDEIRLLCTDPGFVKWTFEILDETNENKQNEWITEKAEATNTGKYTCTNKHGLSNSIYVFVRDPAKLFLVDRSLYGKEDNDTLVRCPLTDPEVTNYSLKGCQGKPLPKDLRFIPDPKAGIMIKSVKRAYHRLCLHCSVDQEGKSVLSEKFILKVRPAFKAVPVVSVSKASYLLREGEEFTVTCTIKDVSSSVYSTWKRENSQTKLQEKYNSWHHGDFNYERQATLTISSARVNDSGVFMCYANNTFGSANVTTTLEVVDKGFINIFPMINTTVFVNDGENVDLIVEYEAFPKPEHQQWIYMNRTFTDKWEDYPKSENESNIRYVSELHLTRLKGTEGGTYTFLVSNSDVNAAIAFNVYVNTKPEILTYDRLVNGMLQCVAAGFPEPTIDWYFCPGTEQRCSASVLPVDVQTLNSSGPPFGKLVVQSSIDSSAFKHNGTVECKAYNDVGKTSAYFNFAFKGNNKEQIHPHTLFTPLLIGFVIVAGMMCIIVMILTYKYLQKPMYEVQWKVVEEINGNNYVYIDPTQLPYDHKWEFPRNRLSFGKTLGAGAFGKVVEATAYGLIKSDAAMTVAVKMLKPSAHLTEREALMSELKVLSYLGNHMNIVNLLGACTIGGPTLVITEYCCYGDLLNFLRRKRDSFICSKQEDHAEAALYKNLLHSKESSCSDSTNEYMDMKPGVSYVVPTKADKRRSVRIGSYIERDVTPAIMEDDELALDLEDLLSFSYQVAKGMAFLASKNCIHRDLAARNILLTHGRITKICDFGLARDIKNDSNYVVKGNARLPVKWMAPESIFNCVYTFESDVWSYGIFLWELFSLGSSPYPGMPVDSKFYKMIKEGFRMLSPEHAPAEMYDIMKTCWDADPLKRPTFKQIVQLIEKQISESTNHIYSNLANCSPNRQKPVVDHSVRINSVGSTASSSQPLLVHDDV
Chain of Mast/stem cell growth factor receptor Kit (Homo sapiens, UniProt P10721, D816V) (P10721 26-976 D816V limits assumed): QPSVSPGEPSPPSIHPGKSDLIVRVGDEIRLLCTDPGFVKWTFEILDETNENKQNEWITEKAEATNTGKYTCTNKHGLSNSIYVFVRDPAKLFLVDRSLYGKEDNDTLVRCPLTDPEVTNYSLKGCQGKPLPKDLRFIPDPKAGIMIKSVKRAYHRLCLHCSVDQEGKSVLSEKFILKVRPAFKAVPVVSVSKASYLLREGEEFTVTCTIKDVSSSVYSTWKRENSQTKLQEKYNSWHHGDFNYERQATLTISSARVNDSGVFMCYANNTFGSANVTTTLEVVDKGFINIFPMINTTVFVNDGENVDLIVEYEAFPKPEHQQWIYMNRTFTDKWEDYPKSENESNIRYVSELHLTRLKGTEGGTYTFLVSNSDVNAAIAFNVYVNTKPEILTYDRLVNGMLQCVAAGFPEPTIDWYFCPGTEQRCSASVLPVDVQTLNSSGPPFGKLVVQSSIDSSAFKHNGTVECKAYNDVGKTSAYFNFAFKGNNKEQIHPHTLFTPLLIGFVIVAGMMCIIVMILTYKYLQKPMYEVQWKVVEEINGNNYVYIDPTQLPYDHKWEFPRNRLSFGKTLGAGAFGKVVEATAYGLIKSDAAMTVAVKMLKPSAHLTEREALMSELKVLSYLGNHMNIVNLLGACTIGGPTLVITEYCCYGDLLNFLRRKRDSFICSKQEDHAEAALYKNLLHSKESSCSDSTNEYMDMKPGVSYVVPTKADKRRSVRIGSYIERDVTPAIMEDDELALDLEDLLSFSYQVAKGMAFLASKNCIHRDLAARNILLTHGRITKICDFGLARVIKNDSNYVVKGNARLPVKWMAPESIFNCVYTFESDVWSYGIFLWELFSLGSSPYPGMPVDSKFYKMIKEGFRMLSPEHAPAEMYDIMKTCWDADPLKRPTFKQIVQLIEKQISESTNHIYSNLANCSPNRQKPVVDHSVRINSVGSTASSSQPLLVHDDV
Chain of Fibroblast growth factor receptor 3 (P22607 whole entry): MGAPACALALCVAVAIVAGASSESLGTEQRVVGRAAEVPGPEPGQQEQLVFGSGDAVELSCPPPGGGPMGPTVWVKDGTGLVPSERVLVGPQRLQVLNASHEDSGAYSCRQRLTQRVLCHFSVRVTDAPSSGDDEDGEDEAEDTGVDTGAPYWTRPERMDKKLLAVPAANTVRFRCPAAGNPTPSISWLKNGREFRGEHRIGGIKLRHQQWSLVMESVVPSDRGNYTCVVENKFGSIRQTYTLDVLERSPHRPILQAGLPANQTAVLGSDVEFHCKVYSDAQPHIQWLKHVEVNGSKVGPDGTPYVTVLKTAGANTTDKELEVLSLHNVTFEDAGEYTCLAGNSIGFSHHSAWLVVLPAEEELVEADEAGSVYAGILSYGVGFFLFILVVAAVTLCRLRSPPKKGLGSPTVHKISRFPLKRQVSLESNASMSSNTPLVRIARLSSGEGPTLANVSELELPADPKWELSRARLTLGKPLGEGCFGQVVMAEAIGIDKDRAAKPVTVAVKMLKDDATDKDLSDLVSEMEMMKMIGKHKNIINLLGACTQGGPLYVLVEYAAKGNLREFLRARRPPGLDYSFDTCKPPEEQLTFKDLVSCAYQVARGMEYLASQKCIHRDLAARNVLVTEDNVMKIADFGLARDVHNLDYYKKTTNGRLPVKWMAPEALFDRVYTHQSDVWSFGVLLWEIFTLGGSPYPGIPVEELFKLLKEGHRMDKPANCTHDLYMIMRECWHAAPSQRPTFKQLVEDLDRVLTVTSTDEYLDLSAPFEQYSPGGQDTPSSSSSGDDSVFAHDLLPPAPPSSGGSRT

| Compound | pIC50 [1] | pIC50 [2] | pIC50 [3] |
| --- | --- | --- | --- |
| Cc1c2ccncc2c(C)c2c1[nH]c1ccccc12 [ELLIPTECINE] | < 5.00 | < 5.00 | – |
| CCN(CC)CCCNc1nccc2c(C)c3[nH]c4ncccc4c3cc12 | 5.72 | 5.64 | – |
| CCN(CC)CC[n+]1ccc2c(C)c3[nH]c4ccc(O)cc4c3c(C)c2c1 | 6.52 | 6.35 | – |
| CCN(CC)CCCNc1nccc2c(C)c3[nH]c4ccc(O)cc4c3c(C)c12 | 5.92 | 5.85 | – |
| CCN(CC)CCCNc1nccc2c(C)c3c(c(C)c12)c1cc(O)ccc1n3C | 5.44 | 5.60 | 5.85 |
| Cc1c2ccncc2c(C)c2c1[nH]c1ccc(O)cc12 | 6.40 | 6.40 | 6.40 |
| Cc1c2ccncc2c(C)c2c1[nH]c1ccc(Br)cc12 | < 5.00 | < 5.00 | – |
| COc1ccc2[nH]c3c(C)c4ccncc4c(C)c3c2c1 | 6.22 | 6.10 | – |
| Cc1c2cc[n+](C)cc2c(C)c2c1[nH]c1ccc(O)cc12 | 6.40 | 6.40 | 6.30 |
| CCN(CC)CCCNc1nccc2c(C)c3[nH]c4ccc(OC)cc4c3cc12 | 5.70 | 5.60 | – |
